MPTP block: blocks calcium-induced mitochondrial swelling | actives 1.4% (n = 360,000) | isolated mouse mitochondria, Ca2+ swelling absorbance, 30 min | inhibition, % at 10 µM | AID 602449;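 active = inhibition of 50% or more, scaled per plate between neutral and stimulator controls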
V-ATPase pHluor: yeast V-ATPase proton transport regulation by pHLuorin | S. cerevisiae, pHLuorin cytosolic pH fluorescence | response, % at 10 µM | actives 0.37% (n = 350,000); in the data active = response mostly above about 7.3%, no sharp cut-off; inactive = mostly below about 5.4%; also: actives read high
ADAM17 inh: inhibits human ADAM17. AID 720648. inhibition, % at 6.95 µM. recombinant ADAM17, EDANS/DABCYL FRET peptide cleavage. actives 0.83% (n = 370,000);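 active = inhibition above the mean of compounds lying between control limits plus 3 SD, set per campaign, cut at about 8.5% in these data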
Target sequence (P78536 215-824 limits assumed): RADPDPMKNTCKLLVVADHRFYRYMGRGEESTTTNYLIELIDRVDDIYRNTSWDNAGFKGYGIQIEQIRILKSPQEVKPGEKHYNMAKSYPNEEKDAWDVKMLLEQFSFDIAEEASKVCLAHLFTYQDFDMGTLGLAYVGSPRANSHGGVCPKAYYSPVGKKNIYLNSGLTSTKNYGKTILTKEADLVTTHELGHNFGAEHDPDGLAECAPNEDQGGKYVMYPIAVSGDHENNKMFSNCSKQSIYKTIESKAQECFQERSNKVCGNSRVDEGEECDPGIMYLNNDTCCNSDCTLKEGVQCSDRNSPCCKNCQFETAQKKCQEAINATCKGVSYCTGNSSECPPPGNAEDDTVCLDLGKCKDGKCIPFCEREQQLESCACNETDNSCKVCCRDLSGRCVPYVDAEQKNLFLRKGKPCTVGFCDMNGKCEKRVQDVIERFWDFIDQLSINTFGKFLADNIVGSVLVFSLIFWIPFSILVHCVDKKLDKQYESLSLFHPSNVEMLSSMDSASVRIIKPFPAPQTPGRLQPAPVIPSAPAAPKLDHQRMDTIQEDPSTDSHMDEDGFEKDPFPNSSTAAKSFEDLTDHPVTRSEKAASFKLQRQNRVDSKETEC
Hep lipid drop: hepatic lipid droplet formation modulation. actives 0.4% (n = 240,000). inhibition, % at 6.5 µM. AML12 mouse hepatocytes, oleate lipid droplets, BODIPY imaging;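 active = lipid droplet intensity inhibited by at least 50%, with more than 500 cells counted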
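Test system: AML12 hepatocytes (mouse); reagent: oleate loading, 100 µM; dosing: one dose, 6.5 µM compound; incubation: overnight exposure; signal: fluorescence imaging, 20x objective, two fields per well; read-out basis: % inhibition of corrected integrated BODIPY droplet signal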
ADAM10 inh: ADAM10 inhibition, QFRET primary screen. actives 0.62% (n = 370,000). inhibition, % at 7 µM. AID 720582. recombinant ADAM10, EDANS/DABCYL FRET peptide cleavage, 3 h. O14672;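 active = inhibition above a per-campaign cutoff equal to the mean of compounds falling between control-based bounds plus 3 SD, cut at about 20% in these data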
aDG glyco act: increases alpha dystroglycan glycosylation. AID 624168. Pro5-aDG cells, alpha-DG glycosylation AlphaScreen (IIH6); 0% Pro5, 100% B10-LARGE cell signal. actives 0.22% (n = 360,000). activation, % at 10 µM;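 active = activation of at least 8% versus controls, or a plate z-score of at least 8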;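 also: Pro5 are CHO cells carrying HIG-tagged alpha-DG that lacks glycosylation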
Rh123 counter: mitochondrial membrane potential, counter-screen. shares compounds with MPTP block. isolated mitochondria, Rhodamine 123 fluorescence. inhibition, % at 10 µM. actives 78% (n = 5,000). AID 624504; in the data active = inhibition above about 22%
MPTP swell DR: dose response confirmation of mitochondrial permeability transition pore inhibitors; IC50, µM; shares compounds with MPTP block; isolated mitochondria swelling, absorbance; actives 58% (n = 780); in the data active = IC50 below about 20 µM
MPTP cs DR: active in counter-screen for permeability transition pore inhibitors; shares compounds with MPTP block; isolated mitochondria counterscreen, fluorescence read-out; IC50, µM; actives 49% (n = 780); in the data active = IC50 below about 80 µM
aDG conf: confirmation of alpha dystroglycan glycosylation activators; shares compounds with aDG glyco act; Pro5-aDG cells, alpha-DG glycosylation, IIH6 AlphaLISA; scaled to LARGE-overexpressing B10 cells as 100%; activation, % at 10 µM (by protocol); actives 17% (n = 600); AID 651671;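 active = activation of at least 7% in one or more replicates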;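 also: cells exposed to compound for two days before detection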
Of the large screens only hits and unclear results are named; the others gave an inactive call (follow-up assays come after a bar, where shown). A selection: hits, their analogues and other compounds. The true share with any hit is near 3.1%.

Cc1sc2ncnc(NCC(O)c3ccccc3)c2c1C (stereo unspecified)	MPTP block 69, aDG glyco act 2.7 | Rh123 counter 58 | aDG conf inactive
CCOC(=O)c1c(NC(=O)CSc2nnc(-c3cccnc3)o2)sc(C(C)=O)c1C	MPTP block 74.9 (no result: Hep lipid drop) | Rh123 counter inactive | MPTP swell DR inactive | MPTP cs DR 12.8
CN1C(=O)c2cccc(NCCCCCCN3C(=O)c4ccccc4C3=O)c2C1=O	MPTP block 108, aDG glyco act 4.5 | Rh123 counter 94 | aDG conf inactive
O=S(=O)(c1cc(C(F)(F)F)ccc1Cl)N1CCN(c2ncnc3ccccc23)CC1	MPTP block 93, aDG glyco act 4.5 (no result: Hep lipid drop) | Rh123 counter 105 | aDG conf inactive
Cc1cccc(NC(=O)c2n[nH]c([N+](=O)[O-])c2Br)c1C	MPTP block 87.2 | Rh123 counter 85.8
Cc1ccc(S(=O)(=O)N2CCC[C@H]2C(=O)NC2=NCCS2)cc1	none (no result: Hep lipid drop)
NC(N)=NCCCC(NC(=O)c1ccccc1)C(=O)Nc1ccc2ccccc2c1 (stereo unspecified)	MPTP block 81 (no result: Hep lipid drop) | Rh123 counter inactive | MPTP swell DR 8.7 | MPTP cs DR inactive
CC(=O)c1c(C)[nH]c(C(=O)OCCCCN2C(=O)c3ccccc3C2=O)c1C	MPTP block 103, aDG glyco act 6.9 (no result: Hep lipid drop) | Rh123 counter 91 | aDG conf inactive
CC(C(=O)Nc1cccc(Br)c1)c1ccc([N+](=O)[O-])cc1 (stereo unspecified)	MPTP block 58 | Rh123 counter 78
Cc1ccc(-c2cc(-c3nnc(SCc4cccc5ccccc45)n3N)[nH]n2)cc1	none (no result: MPTP block, V-ATPase pHluor, Hep lipid drop, aDG glyco act)
CC(=NNc1nc2ccccc2s1)c1ncccn1	none (no result: Hep lipid drop)
COc1ccc(NC(=O)Cn2c(C)cc(=O)c3ccccc32)cc1	MPTP block 61, aDG glyco act 7.8 | Rh123 counter 41 | aDG conf inactive
C[C@H](O)[C@@H]1CN2CCc3c([nH]c4cccc(-c5ccccc5)c34)[C@@H]2C[C@@H]1N(C)CC1CCCCC1	none (no result: MPTP block, V-ATPase pHluor, Hep lipid drop, aDG glyco act)
O=C(NCCc1cn2ccccc2n1)c1cc(COc2ccc3ncccc3c2)on1	MPTP block 102, aDG glyco act 10 | Rh123 counter 92 | aDG conf inactive
Cc1cccc(Nc2nc(-c3c(C)nc4ccccn34)cs2)c1	MPTP block 86, aDG glyco act 4.4 (no result: Hep lipid drop) | Rh123 counter 76 | aDG conf inactive
COC(=O)C1=C(C)NC(C)=C(C(=O)OC)C1c1ccc(-c2cccc(Cl)c2Cl)o1	MPTP block 82.4 | Rh123 counter inactive | MPTP swell DR inactive | MPTP cs DR inactive
O=S1(=O)c2ccc(Br)cc2OC[C@@H](Cc2ccccc2)N1Cc1cn(Cc2ccc(F)cc2)nn1	none (no result: MPTP block, V-ATPase pHluor, Hep lipid drop, aDG glyco act)
CCCCC/C=N/NC(=O)c1[nH]c2ccc([N+](=O)[O-])cc2c1C	MPTP block 76 | Rh123 counter 73
CC(=O)Nc1ccc(NS(=O)(=O)c2ccc(-c3cnc(C4CC4)o3)cc2)cc1	none
Cc1cc(=O)oc2cc(NS(=O)(=O)c3ccccc3)ccc12	none
COc1ccc(-n2cc(CNCCc3nc(C)cc(C)n3)c(-c3ccccc3Cl)n2)cc1	none
O=C(Nc1ccc(F)c(Cl)c1)Nc1ccc(Cl)cn1	MPTP block 87 | Rh123 counter 96
CCCCCCN1C2=NCCN2c2ccccc21	none
CN(C)CCCNS(=O)(=O)c1ccc(NC2CCCCCC2)c([N+](=O)[O-])c1	MPTP block 85, aDG glyco act 3.3 | Rh123 counter 81 | aDG conf 4.9
C[n+]1cccc(/C=N/Nc2nc(Cl)c(C#N)c(Cl)c2Cl)c1	MPTP block 65 | Rh123 counter 64
O=c1oc2c(-c3ccc([N+](=O)[O-])cc3)cc(O)cc2s1	MPTP block 78 | Rh123 counter 55
Cc1csc(NC(=O)CSc2nnc(-c3ccoc3C)o2)n1	none
C[N+](C)(C)c1ccc(/C=N/Nc2nc(Cl)c(C#N)c(Cl)c2Cl)cc1	MPTP block 92 | Rh123 counter 95
COC(=O)c1cc(-c2ccc3ccccc3c2)c(=O)n2c1CCC2	none (no result: MPTP block, V-ATPase pHluor, Hep lipid drop, aDG glyco act)
Cc1ccc(S(=O)(=O)n2ccc3c(OCCOCCNCc4ccc(F)cc4)cccc32)cc1	MPTP block 68 | Rh123 counter 86
COC(=O)[C@]12C[C@H](CC(=O)NCc3cccc(C(F)(F)F)c3)C(=O)N(Cc3ccc(Cl)cc3Cl)C1=C[C@H](C(C)(C)C)O[C@@H]2C	none (no result: MPTP block, V-ATPase pHluor, Hep lipid drop, aDG glyco act)
COc1ccccc1/C=N/NC(=O)c1ccc(Cn2nc([N+](=O)[O-])cc2C)cc1	MPTP block 64.6 | Rh123 counter inactive | MPTP swell DR inactive | MPTP cs DR inactive
CCCN(CCC)S(=O)(=O)c1ccc(NC(=O)c2cc(C(=O)OC)cc([N+](=O)[O-])c2)cc1	MPTP block 87.9 (no result: Hep lipid drop) | Rh123 counter inactive | MPTP swell DR 10.7 | MPTP cs DR 4.49
S=C(NNc1ccnc2cc(Cl)ccc12)Nc1ccccc1Cl	MPTP block 98 | Rh123 counter 77
CCOC(=O)CSc1ccc2nnc(-c3cccs3)n2n1	aDG glyco act 9.1 | aDG conf inactive
O=C(CSc1nc2ccccc2nc1N1CCCC1)N1CCN(c2cccc(C(F)(F)F)c2)CC1	none (no result: MPTP block, V-ATPase pHluor, Hep lipid drop, aDG glyco act)
CCOC(=O)C1CCN(C2=NC(=O)/C(=C/c3ccc(Cl)cc3)S2)CC1	none
O=C(NCCCSc1ccccc1)c1cc(Cl)ccc1O	MPTP block 82 | Rh123 counter 83
Cc1cc(NC2=CC(=O)C(=O)c3ccccc32)no1	aDG glyco act 13.8 (no result: Hep lipid drop) | aDG conf 15.8
Oc1c(Br)cc(Br)cc1CNc1ccc(F)cc1	MPTP block 78 | Rh123 counter 81
CS(=O)(=O)N(CCc1ccccc1)CC(=O)Nc1ccc2c(c1)OCO2	none
CCC(c1c[nH]c2ccccc12)c1cn(C)c2ccccc12 (stereo unspecified)	none (no result: MPTP block, V-ATPase pHluor, Hep lipid drop, aDG glyco act)
COCCCN1CCC2(CCC(c3ccccc3)CC2)C1=O (stereo unspecified)	none (no result: MPTP block, V-ATPase pHluor, Hep lipid drop, aDG glyco act)
N#CC(=C1C=C(Br)C(=NO)C=C1Cl)c1cccc2ccccc12	MPTP block 76 (no result: Hep lipid drop) | Rh123 counter 57
COCC1CCN(C(=O)c2cc(COc3ccc4ncccc4c3)on2)CC1	MPTP block 74, aDG glyco act 6.7 | Rh123 counter 81 | aDG conf inactive
NC(=O)C1=CN([C@@H]2O[C@H](COP(=O)(O)OP(=O)(O)OC[C@H]3O[C@@H](n4cnc5c(N)ncnc54)[C@H](O)[C@@H]3O)[C@@H](O)[C@H]2O)C=CC1	none (no result: MPTP block, V-ATPase pHluor, Hep lipid drop, aDG glyco act)
O=C(Nn1c(C2CCCCC2)nc2ccccc2c1=O)c1cc(Cl)ccc1[N+](=O)[O-]	none
